In PubChem BioAssay:
Several values for one entry are separate records, joined by “and”; a condition that tells them apart may be missing. Identical values can stand only once. Activity calls are given as the source filed them.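 How the source made its calls, unless noted: active means viability loss from added drug above about 55%, and viability with drug at most 40%, in both replicates (limit read from the data, passing the limit was not always enough); inconclusive means both conditions met in only one replicate; inactive means neither replicate meets both conditions.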

How the values were obtained:
[1] = reduced viability of SK-BR-3 breast cancer cells – cell-based, 24 h, human, pilot screen (AID 572;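 active means viability at or below 10% of carrier control in both of two separate runs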;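 further: compound exposure lasted between 18 and 24 h rather than exactly 24 h; 100% = carrier-treated control wells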); settings: SK-BR-3 viability, CellTiter-Glo luminescence, at 10 µM, stronger effect = lower value
[2] = HUVEC growth inhibition – cell-based, human, primary screen (AID 575;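 active means viability at or below 30% in both replicate assays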;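 further: 100% = median of untreated cell wells with 0.1% DMSO on each plate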); settings: HUVEC proliferation, CellTiter-Glo luminescence, 72 h; at 10 µM; stronger effect = lower value
Summary of the method: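 Test system: HUVEC primary cells. Quantity: 1250 endothelial cells in each well. Dosing: single-point 10 µM, DMSO 0.1% final. Incubation: 72 h treatment at 37 °C. Measured by: CTG luminescence. Control set: DMSO cell controls and MePR drug controls. Plate: collagen-coated 384-well format.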

[3] = H69AR cell proliferation blockers – human, duplicate replicates, primary screen (AID 580;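 active means viability at or under a set limit in both replicates, limit being median viability minus 3 SD, cut at about 48% in these data, passing the limit was not always enough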;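 further: 100% = mean luminescence of untreated wells and 0% = no signal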); settings: H69AR lung tumor cells viability, ATP luminescence, 72 h; at 10 µM; stronger effect = lower value
[4] = MRP1 drug-resistance reversers in H69AR cells – cell-based, doxorubicin co-treatment, pilot screen (AID 601); settings: CellTiter-Glo, 72 h, at 10 µM; for differential viability (reversal): stronger effect = higher value
[5] = yeast transport mutant growth inhibition pilot in 384-well plates, post-Golgi transport modulator project (AID 636; in the data active means inhibition above about 31%); settings: absorbance 615 nm, about 18 h, stronger effect = higher value
[6] = growth suppression of yeast trafficking mutant, preliminary HTS, modulators of trafficking downstream of Golgi apparatus project, 1536-format plate, OD 615 nm (AID 637; in the data active means inhibition above about 30%); settings: yeast transport mutant growth, absorbance 615 nm, 18 h; stronger effect = higher value
[7] = H69AR cells + 2 uM doxorubicin, measured here: viability with 2 uM doxorubicin, stronger effect = lower value
[8] = H69AR cells, compound alone cytotoxicity

Structure (SMILES)	viability [1]	viability [2]	viability [3]	differential viability (reversal) ([4]; H69AR cells + 2 uM doxorubicin)	viability [4, 7]	viability [4, 8]	inhibition [5]	inhibition [6]
COc1cc(C(=O)N(C)c2nnc(-c3cccnc3)s2)cc(OC)c1OC	123% (inactive)	89.6% (inactive)	82.7% (inactive)	-8.95% (inactive)	91.6%	82.7%	-2.05% (inactive)	17.4% (inactive)
COc1cccc(-c2nnc(SCC(N)=O)n2-c2ccc(Cl)cc2)c1	114% (inactive)	103% (inactive)	97.1% (inactive)	4.49% (inactive)	92.6%	97.1%	0% (inactive)	-4.19% (inactive)
CCC(C(=O)OCCN(CC)CC)c1ccccc1 (configuration not stated)	114% (inactive)	86.8% (inactive)	86.7% (inactive)	-0.8% (inactive)	87.5%	86.7%	-1.56% (inactive)	2.33% (inactive)
Cc1ccc(-c2nc3cc(NC(=O)C(C)C)ccc3o2)cc1C	80% (inactive)	51.8% (inactive)	72.9% (inactive)	2.97% (inactive)	69.9%	72.9%	-4.66% (inactive)	-8.55% (inactive)
COc1ccccc1-c1nc2n(n1)C(c1ccc(Cl)cc1)C(C(N)=O)=C(C)N2 (configuration not stated)	126% (inactive)	89.8% (inactive)	83.5% (inactive)	-4.36% (inactive)	87.9%	83.5%	-0.91% (inactive)	-3.61% (inactive)
CN(C)C(CNC(=O)Nc1cccc(Cl)c1)c1cccnc1 (configuration not stated)	77% (inactive)	96.6% (inactive)	90.6% (inactive)	8.96% (inactive)	81.7%	90.6%	-3.42% (inactive)	2.18% (inactive)
COC(=O)CNC(=O)COC(=O)c1cc(Cl)cc(Cl)c1N	104% (inactive)	96.6% (inactive)	92.6% (inactive)	-2.94% (inactive)	95.5%	92.6%	0.82% (inactive)	45.3% (active)
Cn1c(C(=O)OCC(=O)NCC2CCCO2)cc2sccc21 (configuration not stated)	85% (inactive)	113% (inactive)	92.7% (inactive)	3.19% (inactive)	89.6%	92.7%	-9.04% (inactive)	2.9% (inactive)
CCCCOc1cc(C(=O)NCCN(CC)CC)c2ccccc2n1	99% (inactive) and 112% (inactive)	53.4% (inactive) and 59.6% (inactive)	89.5% (inactive) and 84.4% (inactive)	8.11% (inactive) and 17.8% (inactive)	81.4% and 66.6%	89.5% and 84.4%	-2.86% (inactive) and -0.26% (inactive)	0.33% (inactive) and 6.5% (inactive)
CCOC(=O)c1ccc(COC(=O)c2cc3ccccc3oc2=O)o1	114% (inactive)	114% (inactive)	114% (inactive)	20.8% (inactive)	93.1%	114%	-5.89% (inactive)	0.65% (inactive)
CCOc1ccc(NC(=O)C2CC(=O)N(CC)C(=Nc3ccc4c(c3)OCO4)S2)cc1 (configuration not stated)	87% (inactive)	109% (inactive)	84% (inactive)	-0.76% (inactive)	84.7%	84%	-2.84% (inactive)	-5.64% (inactive)
O=C(NCCO)c1cc2ccccc2cc1O	104% (inactive)	110% (inactive)	97% (inactive)	-17.9% (inactive)	115%	97%	-3.25% (inactive)	4.43% (inactive)
CCn1c(SCC(=O)Nc2ccccc2N2CCCCC2)nc2c1c(=O)n(C)c(=O)n2C	113% (inactive)	75.4% (inactive)	73.9% (inactive)	1.19% (inactive)	72.7%	73.9%	-6.13% (inactive)	3.09% (inactive)
CCCC1O[C@@H]2C[C@H]3[C@@H]4CCC5=CC(=O)C=C[C@]5(C)[C@H]4[C@@H](O)C[C@]3(C)[C@]2(C(=O)CO)O1 (some centres not stated)	109% (inactive)	82.4% (inactive)	79.6% (inactive)	0.52% (inactive)	79.1%	79.6%	1.04% (inactive)	-3.83% (inactive)
O=C(CN(CC1CCCO1)S(=O)(=O)c1ccc(S(=O)(=O)NC2CC2)cc1)Nc1ccccc1 (configuration not stated)	109% (inactive)	96.9% (inactive)	95.3% (inactive)	-1.47% (inactive)	96.8%	95.3%	-2% (inactive)	-9.27% (inactive)
COC(=O)c1ccc(C2C(C#N)=C(N)Oc3cc(C)n(C)c(=O)c32)cc1 (configuration not stated)	104% (inactive)	95.5% (inactive)	97.8% (inactive)	2.3% (inactive)	95.4%	97.8%	-0.82% (inactive)	-3.23% (inactive)
Cc1csc(NC(=O)c2ccccc2C(=O)O)n1	103% (inactive)	108% (inactive)	95.3% (inactive)	-0.43% (inactive)	95.8%	95.3%	-2.27% (inactive)	1.27% (inactive)
COc1ccc(C(O)C(CN2CCOCC2)c2ccccc2)cc1F (configuration not stated)	107% (inactive)	109% (inactive)	103% (inactive)	4.89% (inactive)	97.8%	103%	-0.26% (inactive)	1.64% (inactive)
COc1ccc(Cn2nnnc2C(c2ccccn2)N2CCN(c3cc(Cl)ccc3C)CC2)cc1 (configuration not stated)	101% (inactive)	73.1% (inactive)	77.3% (inactive)	-7.71% (inactive)	85%	77.3%	-2.43% (inactive)	31.6% (active)
COc1ccccc1C(=O)N1CCN(C(=O)COc2cccc(C)c2)CC1	101% (inactive)	113% (inactive)	88.6% (inactive)	2.75% (inactive)	85.9%	88.6%	-7.84% (inactive)	-0.73% (inactive)
COc1ccc(C(=O)NCCc2nnc(SCc3nc4ccccc4c(=O)[nH]3)n2C)cc1	101% (inactive)	67.3% (inactive)	83.4% (inactive)	9.63% (inactive)	73.8%	83.4%	-5.89% (inactive)	2.42% (inactive)
CC(C)(C)c1ccc(C(=O)N2CCC(C(=O)NCc3ccncc3)CC2)cc1	110% (inactive)	95.6% (inactive)	88.8% (inactive)	-5.45% (inactive)	94.3%	88.8%	-3.2% (inactive)	-8.18% (inactive)
COC(=O)c1ccc(CSc2nnnn2Cc2ccccc2)cc1	111% (inactive)	98.6% (inactive)	86% (inactive)	0.715% (inactive)	85.2%	86%	-4.13% (inactive)	-2.36% (inactive)
Nc1nc(N)c2nc(-c3ccccc3)c(N)nc2n1	128% (inactive)	90.5% (inactive)	73.3% (inactive)	-4.71% (inactive)	78%	73.3%	-2.08% (inactive)	1.5% (inactive)
